Data from ChEMBL document CHEMBL1156489, “Small molecule receptor agonists and antagonists of CCR3 provide insight into mechanisms of chemokine receptor activation” (J Biol Chem, 2007).
Substitutions are numbered along the chain they refer to. Active and inactive are the calls of the source. No cut-off for these calls is given here.

How the values were obtained:
[1] = system: T1, C-C chemokine receptor type 3 (Homo sapiens), P51677 [E287Q]; assay: Agonist activity at human recombinant CCR3 E287Q mutant expressed in mouse L1.2 cells assessed as induction of chemotaxis; type: functional, cell-based
T1 sequence (whole entry): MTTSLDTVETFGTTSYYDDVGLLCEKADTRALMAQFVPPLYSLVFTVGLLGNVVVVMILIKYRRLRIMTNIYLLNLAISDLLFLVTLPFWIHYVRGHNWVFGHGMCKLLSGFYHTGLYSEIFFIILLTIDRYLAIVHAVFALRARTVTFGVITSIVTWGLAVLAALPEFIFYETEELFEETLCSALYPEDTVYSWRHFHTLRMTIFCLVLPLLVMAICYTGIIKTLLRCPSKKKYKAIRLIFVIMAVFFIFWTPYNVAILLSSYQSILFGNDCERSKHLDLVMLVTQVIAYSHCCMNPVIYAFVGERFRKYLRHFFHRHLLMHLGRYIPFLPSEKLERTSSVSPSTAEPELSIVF
Outline: (§1)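 L1.2 cells transfected with CCR3 (stable line kept in 1 mg/ml G-418, or transient electroporation at 1 μg DNA/1 × 10^6 cells, then overnight 10 mM sodium butyrate). Duplicate agonist concentrations in RPMI/0.1% BSA were placed in the lower wells and 2 × 10^5 cells on the upper filter (5 μm pores). After 5 h at 37°C, 5% CO2, migrated cells were counted by hemocytometer and expressed as % migrating.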

[2] = target: T2, C-C chemokine receptor type 3 (Homo sapiens) (UniProt P51677); assay: Agonist activity at human recombinant CCR3 expressed in eosinophils; type: functional
T2 sequence (whole entry): T1 sequence (whole entry) with Q287E
Outline: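 Gated autofluorescence forward scatter (shape change) assay. Granulocytes from healthy-donor blood were isolated on plasma/Percoll gradients and pre-incubated at 5×10^6 cells/ml for 30 min at room temperature in GAFS buffer (PBS, 0.9 mM CaCl2, 0.5 mM MgCl2, 10 mM HEPES, 10 mM glucose, 0.1% BSA). Cells were exposed to varying compound concentrations for 4 min at 37°C, chilled, fixed and read by flow cytometry.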

[3] = target: T2, C-C chemokine receptor type 3 (Homo sapiens); assay: Agonist activity at human recombinant CCR3 expressed in mouse L1.2 cells assessed as induction of chemotaxis; type: functional, cell-based; outline: as §1
[4] = system: T3, C-C chemokine receptor type 3 (Homo sapiens), P51677 [Y41A]; assay: Agonist activity at human recombinant CCR3 Y41A mutant expressed in mouse L1.2 cells assessed as induction of chemotaxis; type: functional, cell-based; outline: as §1
T3 sequence (whole entry): T1 sequence (whole entry) with Y41A, Q287E

[5] = target: T2, C-C chemokine receptor type 3 (Homo sapiens); assay: Reduction of human recombinant CCR3 expression in mouse L1.2 cells relative to control; type: cell-based; design: scale not given: the % may be the effect or the level left
Outline: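 In duplicate, 1 × 10^6 CCR3-L1.2 cells in ice-cold medium were warmed to 37°C for 20 min, then given stimulus (100 nM CCL11 or 10 μM compound) for 20 min; ice-held tubes and a buffer tube served as controls. Surface CCR3 was measured by anti-CCR3 flow cytometry as mean fluorescence minus isotype, expressed as % of buffer-treated cells.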

[6] = system: T4, C-C chemokine receptor type 3 (Homo sapiens), P51677 [Y113A]; assay: Agonist activity at human recombinant CCR3 Y113A mutant expressed in mouse L1.2 cells assessed as induction of chemotaxis; type: functional, cell-based; outline: as §1
T4 sequence (whole entry): T1 sequence (whole entry) with Y113A, Q287E

[7] = target: T2, C-C chemokine receptor type 3 (Homo sapiens); assay: Agonist activity at human recombinant CCR3 expressed in mouse L1.2 cells assessed as receptor internalization at 10 uM after 20 mins by flow cytometry

- Activity [1]: inactive
- Activity [2]: Dose-dependent effect
- Activity [3]: Dose-dependent effect
- Activity [4]: inactive
- Activity [5]: 59.4%
- Activity [6]: inactive
- Activity [7]: Active
SMILES: O=C(Cc1cccc2occc12)Nc1cc[n+](CCCc2ccccc2)c(Br)c1
